ChEMBL document CHEMBL1144684, “Evaluation of a series of naphthamides as potent, orally active vascular endothelial growth factor receptor-2 tyrosine kinase inhibitors” (J Med Chem, 2008)

Legend:
[1] = Oral bioavailability in dog at 0.5 mg/kg, po; type: ADME, organism-based, Canis lupus familiaris; details: in vivo
Outline: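 Oral suspension dosing; vehicles: mouse 10 mg/kg in OraPlus, dog 0.5 mg/kg in 1% Tween-80/2% HPMC/97% water, cynomolgus monkey 2 mg/kg.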

[2] = Half life in cynomolgus monkey at 2 mg/kg, po; type: ADME, organism-based, Macaca fascicularis; parameters: dose 2 mg/kg, route oral; details: in vivo
Outline: (§1)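 Compound given iv and po as single doses; vehicles: mouse iv PEG 400, po OraPlus; dog iv DMSO, po 1% Tween-80/2% HPMC/97% water; cynomolgus iv propylene glycol, po suspension.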

[3] = Mean residence time in cynomolgus monkey at 0.5 mg/kg, iv; type: ADME, organism-based, Macaca fascicularis; parameters: dose 0.5 mg/kg, route intravenous; details: in vivo; outline: as §1
[4] = Intrinsic clearance in human liver microsomes at 1 uM; type: ADME, Microsome; details: read-out: Stability
Outline: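 Human or rat liver microsomes (0.25 mg protein/mL) with 1 mM NADPH, 2 mM MgCl2 in 50 mM potassium phosphate pH 7.4 at 37 °C; compound 1 µM final. Sampled 0–40 min into acetonitrile, LC-MS/MS; ln % remaining vs time slope gives T1/2; CLint = (0.693/T1/2)/0.25 mg/mL.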

Mus musculus = assay: Inhibition of VEGF-induced vascular permeability in HEK293 cells over expressing mouse recombinant VEGF implanted in CD1 nu/nu mouse assessed as Matrigel plug at 30 mg/kg, po after 6 hrs; type: functional, organism-based; parameters: dose 30 mg/kg
Outline: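 HEK293 cells transfected with murine VEGF (or empty vector) were suspended in Matrigel and injected sc into the ventral surface of CD-1 nu/nu mice. At 24 h post-implant, a single oral gavage dose was given as an OraPlus suspension (or vehicle). After 6 h, Evans blue dye was quantified in 1 cm2 of skin over the plug. Plasma was sampled at 6 h; n = 5/group.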

Liver microsomes = assay: Metabolic stability assessed as covalent binding in presence of NADPH in rat liver microsomes at 10 uM after 1 hr; type: ADME, Microsome
Outline: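 14C-labelled compound at 10 µM with human or rat liver microsomes (1 mg/mL) in 0.1 M potassium phosphate pH 7.4, with or without 1 mM NADPH and 1 mM glutathione, 60 min; quenched with ice-cold acetonitrile. Pellet washed with 80% methanol and ethanol/ether, solubilized, protein by BCA, radioactivity by scintillation counting.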

In the case of `COc1cc2nccc(Oc3ccc4c(C(N)=O)cccc4c3)c2cc1OC`, the bioavailability [1] is reported as 73%, the half-life [2] is reported as 13 h and the MRT [3] is reported as 8.6 h. The microsomal CLint at 1 µM [4] was 7 µL/min/mg, the Cp (Mus musculus) was 2.3 µM and the Stability (Liver microsomes) was 39 pmol/mg/h.
